The nature of the series: Toxicity liver stage against HepG2, at 10uM. The class given is cell-based. Details: test concentration 10 uM, cell line HepG2-A16-CD81EGFP. The settings on record: human, HepG2-A16-CD81EGFP cells; read-out: INHIBITION
The method, boiled down:
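Uninfected HepG2-A16-CD81EGFP cells, 3 × 10^3 per well, 1536-well, plated on prespotted compound at 10 μM final, parasite-free screening media added to match infected plates; puromycin 10 μM positive, DMSO 0.5% negative; run in parallel with 48 h PbLuc assay at 37 °C, 5% CO2; viability by CellTiter-Glo luminescence, normalized to controls.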

SMILES strings stand for the structures.

With `CC1CCC(NC(=O)c2nn(C)cc2Br)CC1` (configuration not stated), the cytotoxicity at 10 µM was -3.76%. Regarding `CC(C)OC(=O)N1CCC(Cc2ccc(C(=O)O)cc2)C1` (configuration not stated), the cytotoxicity at 10 µM stood at 3.38%. To `CCC(=O)NCC(=O)N(C)C(c1ccc(Cl)cc1)c1cccnc1` (configuration not stated) belongs 3.88%; to `O=C(NCCc1cccs1)[C@]12COC[C@H]1CN(Cc1ccncc1)C2`, -114%; to `COc1cccc(CN2C[C@@H]3COC[C@]3(COCc3ccccn3)C2)c1`, -88.8%. To `O=C(NCCn1ccnc1)N1CCN(Cc2cccnc2)CC1` belongs -4.64%; to `Cc1cc(S(=O)(=O)N2C[C@H](C3CC3)[C@@H](N)C2)c(C)s1`, -2.36%.

With `Cc1cc(N2C[C@H](NC(=O)C3(C#N)CCOCC3)[C@@H](C(C)C)C2)ccn1`, the cytotoxicity at 10 µM is -4.1%. In the case of `COc1ccc(S(=O)(=O)Nc2cnc(N(C)C)nc2)cc1` it was -4.45%; in that of `O=C(Cn1ccnc1)N1C[C@@H]2CC[C@H](Oc3ccccc3Cl)[C@@H]2C1`, 11.9%. For `O=C1CCCc2nccc(-c3ccccc3)c21`, the cytotoxicity at 10 µM was 3.15%.

Regarding `Cc1nccn1-c1ccc(CNS(=O)(=O)N2CCC(C)CC2)cn1`, the cytotoxicity at 10 µM was determined as 1.28%. With `CCC(CC)N1CCC(c2[nH]ncc2S(C)(=O)=O)C1` (configuration not stated), the cytotoxicity at 10 µM was -3.51%. Consider `COc1ccc(Cl)cc1NC(=O)CCC1CCCN(Cc2ncon2)C1` (configuration not stated), for which the cytotoxicity at 10 µM is -4.18%. Turning to `Cn1cc(C2COC3(CCN(C(=O)c4cnccn4)CC3)C2)cn1` (configuration not stated), the cytotoxicity at 10 µM was -68.5%. Turning to `Nc1nc(CC(=O)N2CCCC(CCc3cccc(F)c3)C2)cc(=O)[nH]1` (configuration not stated), the cytotoxicity at 10 µM was -6.12%.

With `CN(C)c1ccc(NC(=O)CN2CCS(=O)(=O)CC2)cn1`, the cytotoxicity at 10 µM came to 6.56%. For the molecule `Cc1cc(NC(=O)N(Cc2ccc(C#N)cc2)C(C)C)no1`, the cytotoxicity at 10 µM was -17%.

For the molecule `CC1=CC[C@@H]2CN(C(=O)c3ccc(-c4nnn(C)n4)cc3)C[C@@H]2C1`, the cytotoxicity at 10 µM came to 7.16%. As to `CN(C)CC1CN(CC(=O)N2CCc3ccccc32)CCO1` (configuration not stated), the cytotoxicity at 10 µM was -1.61%. In the case of `Cc1nn(C)c(C)c1NC(=O)CN1CCOC(CN(C)C)C1` (configuration not stated) it was -8.72%; in that of `Cc1cnccc1Cn1ccnc1C1CCOC1` (configuration not stated), -2.53%; in that of `Cc1noc(C)c1C(=O)N1CCOC2(COCCN(C(C)C)C2)C1` (configuration not stated), 2.71%. For `CCCS(=O)(=O)c1ncc(CN2CCC(CO)CC2)n1CC1CCCO1` (configuration not stated), the cytotoxicity at 10 µM worked out at 7%. Consider `c1cnc(N2CCC3(CCCN(CC4CC4)C3)CC2)nc1`, for which the cytotoxicity at 10 µM is -3.24%. On to `CC(Cc1cccs1)C(=O)NCc1cccc(N2CCCC2=O)c1` (configuration not stated), for which the cytotoxicity at 10 µM was found to be 2.4%.

Turning to `COc1c(C2CCCN2c2ncnc3sccc23)c(C)nn1C` (configuration not stated), the cytotoxicity at 10 µM was determined as 21.5%.

For `CC1(NC(=O)Cc2csc(-c3cccc(Cl)c3)n2)CCS(=O)(=O)C1` (configuration not stated), the cytotoxicity at 10 µM was -3.61%. With `Cc1csc2c(=O)n3c(nc12)CCN(C(=O)c1ccnn1C)CC3`, the cytotoxicity at 10 µM was -9.35%. With `O=S(=O)(c1ccccc1N1CC(n2cccn2)C1)C(F)(F)F`, the cytotoxicity at 10 µM came to 6.68%. To `CCSc1ncc(-c2nccn2CCN(C)C)cn1` belongs 2.41%; to `O=c1[nH]nc(CNc2ncc(Cl)cn2)[nH]1`, -5.98%; to `Cc1nn(C)c2cnn(Cc3ccc(C(=O)NC4CC4)cc3)c12`, 6.42%. As to `O=C(CNc1ccc(OC2CCOC2)cc1)NCc1cccs1` (configuration not stated), the cytotoxicity at 10 µM is 3.43%. `CC(O)c1cccc(OCc2ccon2)c1` (configuration not stated): the cytotoxicity at 10 µM is -5.28%. With `COCCN1CCC2(CC1)CC(N1CCOCC1)c1ccc(C)cc12` (configuration not stated), the cytotoxicity at 10 µM was -106%.

For `OCCn1nccc1C1CCN(CCOc2ccccc2F)CC1`, the cytotoxicity at 10 µM is -5.25%. For `COCC(=O)N1CCc2c(CNS(C)(=O)=O)n[nH]c2C1`, the cytotoxicity at 10 µM amounted to 4.32%.

Consider `CSCc1cccc(S(=O)(=O)N2CCCCC2)c1`, for which the cytotoxicity at 10 µM was determined as 6.61%.

In the case of `Cc1nsc(NC(=O)NC2CCOCC2)n1`, the cytotoxicity at 10 µM was -10.1%. On to `CCn1ccnc1CN1CCN(CC(=O)NC(=O)NC2CC2)CC1`, for which the cytotoxicity at 10 µM is -3.3%. Take `CCC(C(=O)NC1CCCCC1)n1ccc2ncccc2c1=O` (configuration not stated): the cytotoxicity at 10 µM turned out to be 2.17%. For the molecule `COCCC(=O)N1Cc2cnc(Cc3ccc(OC)cc3)nc2C1`, the cytotoxicity at 10 µM is -0.641%. Turning to `Cc1cccc(=O)n1CCC(=O)N(C)Cc1cccc2ncccc12`, the cytotoxicity at 10 µM is 0.66%. `OCC1(CC2CC2)CCCN(Cc2cnc(N3CCOCC3)nc2)C1` (configuration not stated): the cytotoxicity at 10 µM is -0.274%. `CC(C)(O)CN1CCN(C(=O)c2cccn2Cc2ccncc2)CC1`: the cytotoxicity at 10 µM is -2.59%.

`Cc1cc(C)c(C#N)c(NCCn2cnnc2C(C)C)n1`: the cytotoxicity at 10 µM was 10.2%.

For the molecule `CSCC1CCCN(c2ncnc3oc(C)nc23)C1` (configuration not stated), the cytotoxicity at 10 µM amounted to 4.03%. To `Cc1ncc(CNCC(C)O)c2cc(C(=O)c3ccc(Br)cc3)oc12` (configuration not stated) belongs 1.39%; to `COc1ccc(CN2CCc3nnc(COCCN(C)C)n3CC2)cc1`, 4.5%; to `Cc1ncc(-c2ccnc(NC3CC3)n2)c(-c2cccnc2)n1`, -14.2%. Turning to `Cc1ccc(-n2cc(C(=O)NCC(C)Cn3cccn3)nn2)cc1` (configuration not stated), the cytotoxicity at 10 µM was -46.2%. On to `COc1cccc(CN2C[C@@H]3CC[C@@](O)(c4ccccn4)[C@@H]3C2)c1OC`, for which the cytotoxicity at 10 µM was -9.94%. To `N#Cc1cc(F)c(N2CCC(NS(=O)(=O)c3cccs3)CC2)c(F)c1` belongs 8.76%; to `O=c1[nH]c2ccccc2c2c1CCO2`, 6.9%.

With `Cc1ccc(CN2CC[C@@H](NC(=O)c3cccnc3)[C@H](O)C2)s1`, the cytotoxicity at 10 µM is -2.68%.

In the case of `c1ncc2c(n1)CN(Cc1nc(-c3ccc4c(c3)OCO4)no1)CC2`, the cytotoxicity at 10 µM is -10.4%.

For the molecule `CN1CCC[C@H]1c1nc(-c2cncnc2N)no1`, the cytotoxicity at 10 µM was 2.6%. In the case of `Cc1cc(C(=O)NCC2(C(N)=O)CCOCC2)nn1C(C)(C)C` it was -16.6%; in that of `CCn1cc(-c2cc(-c3cc(CC(=O)O)cs3)nc(N)c2C#N)c(C)n1`, 1.16%. For the molecule `CNC(=O)N1CC[C@H]2N(C)CC[C@@]2(C(=O)Nc2ccccc2)CC1`, the cytotoxicity at 10 µM is -17.2%. As for `CCCc1nnc(NCCc2noc(C3CCC3)n2)o1`, the cytotoxicity at 10 µM is -8.22%. As for `CC(C)C(C)(CNC(=O)OC(C)(C)C)NC(=O)c1cnccn1` (configuration not stated), the cytotoxicity at 10 µM is -6.62%.

Turning to `Cc1noc(CN(C)Cc2ccc3c(c2)OCO3)n1`, the cytotoxicity at 10 µM was -13.2%. To `COc1ccc(CN(Cc2cncn2C)CC2CCCO2)cc1OC` (configuration not stated) belongs -3.06%.

In the case of `Cn1nc(-c2ccc(F)cc2)cc1C(=O)NCCn1ccnc1`, the cytotoxicity at 10 µM was 3.68%. To `CCc1nc(CNc2ccc(F)cc2I)no1` belongs 3.36%; to `CCCn1nc2c(cc1=O)CN(Cc1ncc(C(C)(C)C)o1)CC2`, -7.17%. `CS(=O)(=O)NC1CCN(C(=O)NCCNc2ccccn2)CC1`: the cytotoxicity at 10 µM is -0.685%.

As for `Cc1cnc(Nc2cccc(C3CCCN3C(=O)CO)n2)s1` (configuration not stated), the cytotoxicity at 10 µM was -30.6%. As to `CN1CCN(c2nsc(-c3ccccc3)c2C#N)CC1`, the cytotoxicity at 10 µM is 1.28%.

With `O=C(NCc1cnc2n1CCN(Cc1nccs1)CC2)C1CCC1`, the cytotoxicity at 10 µM came out at 0.588%.

On to `Cc1cc(NC(=O)NCc2cccnc2OC2CCCC2)n(C)n1`, for which the cytotoxicity at 10 µM is -1.07%. Consider `Cc1noc(C)c1-c1cncc(C2CCCN2Cc2ncc[nH]2)n1` (configuration not stated), for which the cytotoxicity at 10 µM was -8.89%. As to `O=C(c1cnccn1)N1CCN(CC2CC2)c2ncccc2C1`, the cytotoxicity at 10 µM is -3.99%. In the case of `Cc1cc(N2CCCN(CCc3ccccc3)CC2)ccn1`, the cytotoxicity at 10 µM was -3.67%. To `CNc1nc2ncc(Cl)cc2cc1C#N` belongs 5.05%; to `Cc1nnc(NC(=O)NCc2ccc(N3CCC(C)CC3)nc2)s1`, -1.36%; to `Cc1nn(C)c(C)c1CC(=O)N1CCCC(n2cccn2)C1` (configuration not stated), -13.7%. Regarding `CCn1nc(C)c(NC(=O)CN2CC[C@H](CO)[C@@H](O)C2)c1C`, the cytotoxicity at 10 µM stood at 0.887%. As for `CCc1nc(NCCc2nc(C)c(C)s2)c2cnn(C)c2n1`, the cytotoxicity at 10 µM was 6.31%. In the case of `Fc1cnc(N2C[C@H]3CCC[C@@]3(COc3ccccn3)C2)nc1` it was 15.6%; in that of `CC=C(C)C(=O)NS(=O)(=O)c1ccc(C(F)(F)F)cc1`, 3.12%. Regarding `N#Cc1cccc(CN2C[C@H](OCC3CCOCC3)[C@H]3COC[C@H]32)c1`, the cytotoxicity at 10 µM was -0.82%. To `CN1CCN(C[C@@H]2OC[C@H]3CN(Cc4ccsc4)CC[C@H]32)CC1` belongs -11%; to `Oc1cccc2ccc(CN3CCC4(CCNCC4)C3)nc12`, -6.19%. As for `COc1ccc(CCCN(C)C(=O)c2cc(Cl)c[nH]2)cc1OC`, the cytotoxicity at 10 µM is -1.24%. Regarding `COC1C[C@@H]2CN(C(=O)c3cc4cccc(F)c4[nH]3)C[C@@H]2C1` (some centres not stated), the cytotoxicity at 10 µM was determined as 1.51%. With `COc1ccc(-c2cnc3n2CCNC32CCN(S(C)(=O)=O)CC2)cc1`, the cytotoxicity at 10 µM is -2.72%. Take `CCCn1nccc1C(=O)N1CCCC(C(=O)CCc2ccccc2)C1` (configuration not stated): the cytotoxicity at 10 µM was -1.08%. On to `CC(C)(CNc1ccc2ccc(F)cc2n1)NS(C)(=O)=O`, for which the cytotoxicity at 10 µM is -7.04%.

`c1ccc(-c2cc(CN3C[C@H]4CC[C@@H](C3)N(CC3CC3)C4)on2)cc1`: the cytotoxicity at 10 µM was -4%. As to `CC1COCCN1Cc1nc(C(C)(C)C)no1` (configuration not stated), the cytotoxicity at 10 µM turned out to be 4.87%. For `CN1CCN(Cc2ccccc2CNC(=O)c2ccc(Cl)cc2F)CC1`, the cytotoxicity at 10 µM worked out at 15.5%. As for `O=C(CCn1cccn1)NCCOc1ncc(Cl)cc1Cl`, the cytotoxicity at 10 µM was -3.82%. To `CC(C)(NS(C)(=O)=O)c1nc(-c2cccc(Cl)c2)no1` belongs 2.31%. As to `O=S(=O)(C1CC1)N1CCc2ncnc(N3CCOCC3)c2CC1`, the cytotoxicity at 10 µM was -109%.

For the origin of these results see ChEMBL document CHEMBL4513216, “Probing the Open Global Health Chemical Diversity Library for Multistage-Active Starting Points for Next-Generation Antimalarials” (ACS Infect Dis, 2020).
